Reference: the RNAGym collection of RNA variant scans (doi:10.1126/science.aae0568)
Variants at the floor of the assay were thinned out.

B1: tRNA (parent)
chain: GUUCCGUUGGCGUAAUGGUAACGCGUCUCCCUCCUAAGGAGAAGACUGCGGGUUCGAGUCCCGUACGGAACG

Variants of: B1
Test: yeast fitness relative to wild type (ratio to wild type); higher = fitter; tRNA-Arg(CCU), competitive growth, 37 C, YPD
Method in brief: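 Start and end populations of a pooled competition were compared by 100-nucleotide paired-end sequencing of gene amplicons. The Saccharomyces cerevisiae strains carried tRNA-Arg(CCU) gene variants at the native genomic locus, synthesised with a 3% per-site mutation rate at 69 sites, and competed in YPD at 37°C for 24 hours in six parallel replicates. Darwinian fitness relative to wild type was based on the change in genotype frequencies. Genotypes required ≥ 100 starting reads, and estimates < 0.5 were set to 0.5.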

Point of comparison: GUUCCCUUGGCCUAAUGGUAACGCGUCUCCCUCCUAAGGAGAAGACUGCGGGUUCGAGUCCCGUACGGAACG, yeast fitness 0.676. Against it:
- GUUGCGUUGACGUAAUGGUAACGCGUCUUCCUCCUAAGGAGAAGAGUGCGGGUUCGAGUCCCGUACGGAACG — lower, ≤ 0.5
- GUUCCGUUGGCGUAAUGGUAACGCGUCCCCCCCUUAAGGAGAAGUCUGCGGGUUCGAGUCCCGUACGGAUCG — lower, 0.584
- GUUCCGUUGGCGUAAUGGUAACGCGUCUCCCUCCUAAGGAGAAGUGUGCGGGUUCGAGUCCCGUACGGAACG — higher, 0.739
- GUUCCGUUGGCGUAAUGGUAACGCCCCUCCCUCCUAAGGAGAAGACUGCGGGUUCGAGUCCCGUACGGAACG — higher, 0.904
- GUUCCGUUGGUGUAAUGGUAACGCGUCUCCCUCCUGAGGAGAAGCCUGCGGGUUCGAGUCCCGUACGGAACG — higher, 0.807
- GUUCCGUUGGCGUAAUGGUAACGCGUCUCCUCCCUAAGGACAAGACUGCGGGUUCGAGUCCCGUACGUAACG — lower, ≤ 0.5
- GUUCCGUUGGCGUAUUGGUAACGCGUAUCCCUCCCAAGGAGAAGACUGCGGGUCCGAGUCCCGCACGGAACG — lower, ≤ 0.5
- GUUCCGUUGGCGUAAUGGUAACCCGUCUCCCUCCGAAGGAGUAGACUGCGGGUUCGAGUCCCGUACGGAACG — lower, ≤ 0.5
- GUUCCGAUGGCGUAAUGGUAACGCGUCUCCCUCCUAAGGAGAAGAGUGCGGGUUCGAGUCCCGUACGGAACG — higher, 0.787
- GUUCGGUUGGCGCAAUGGUCACGCGUCUCCCGCCUAAGGAGAAGAUUGCGGGUUCGACUCCCGUACGGAACG — lower, ≤ 0.5
- GUUCUGUUGGCGUAAUGGUAACGCGUCUCCCUCCUAAGGAGAAGGCUGGGGGUUCGAGCUCCGUACGGCACG — lower, ≤ 0.5
- GUUCCGUUGGUGUAAUGGUGACGGGUCUCCCUCCUAAGGAGAAGACUGCGGGUUCGAGUCCCGUACGGAACG — lower, 0.506
- GUUCCGUUGGGGUAAUGGUAACGCGUCUCCCUCCUAAGGAAAAGACUGCGGGUUCGAGUCCCGUACGGAGCG — lower, ≤ 0.5
- GUUCCGUUGGCGAAAUGGUAACGCGUCUCCCUACUAAGGAGAAGACUGCGGGUCCGAGUCCCGUACGGAACG — lower, ≤ 0.5
- GUUCCGUUGGCGUAAUGGUAACGCGGCUCCCUCCUACGGAGGACGCUGUGGGUUCGAGUCCCGUUCGGAACG — lower, ≤ 0.5
- GUUCCGUUGGAGUAUUGGUAACGCGUCUCCCUCAUAAGCCGAAGACUGCGGGUUCCAGUCGGGUACGCAACG — lower, ≤ 0.5
- GUUCCGUUGGCGUAAUGGUAACGCGUCUCCCUCCUAAGGAGAAAACUGCGGGUUCGAGACCCGUACGGAACG — lower, 0.601
- GUUCCGUUGGCGUAGUGGUAACGGGUCUCCCUCCUAAGGAGAAGACUGCGGGUUCGAGUCCCGUACGGAACG — lower, 0.586
- GUUCCGUUGGGGUAGUGGUAACGCGUCGUCCUGCUAAGGAGAAGAGUGCGGGUUCGCGUCCCGUACGGAACG — lower, ≤ 0.5
- GUUCCGUUGGCGUAAUGGUAACGCGUCUCCGUCCUAAGGAGAAGACUGCGGGUUCGAGUCCCGUUCGGAGCG — lower, 0.589
- GUUCCGUUGGCGUAAUGGUAAUGCGUCUCCAUCCUAAGGAGAAGACUGCGGGUUCGAGUUCCGUACGGAACG — lower, ≤ 0.5
- GUUCCGUUGGCGUAAUGGUAACGCGUCUUGCUCCUAAGGAGAAGACUGCGGGUUCGAGUCCCGUACGGAACG — higher, 0.716
- GUUCUCUUGGCGUAAUGGUAACGCGUCUCCCUCCUAAGAAGAAGUGUGCGGGUUCGCGUCCCGUACGGAACG — lower, ≤ 0.5
- GUUCCGUUGGCGUAAUGGUAACGCGUCUCCCUCCUAAGGAAAAGACUGCGGGUUCGAGUGCAGUGCGGAACG — lower, ≤ 0.5
- GUGCCGUUGGCGUAAUGGUAACGCGUCUCCCUCCUAAGGAGAAGAGUGCGGCUUCGAGUCCCGUACGGAACG — lower, ≤ 0.5
- GGUCCGUUGGCGUAAUGCUAACGCGUCUGACUCGUAAGGAGAAGACUCCGGGUUCGAGUCCCGUACGGAACG — lower, 0.604
- GUUCCGUUGGCGUAUUGGUAACGCCUCUCCCUCCUAAGGAGAAGACUGCGGGUUCGAGUCUCCUACGGAACG — lower, 0.545
- GUUCCGUCGGCGUAAUGGUAACGCGUCUCUAUGCUAAGGAGGAGACUGCGGGUUCGAGUACCGUACGGAACG — lower, ≤ 0.5
- GUUCCGUUGGCGUAAUGGUAACGCGUCUCCCUCCUAAGGAGAAGAGUGCGGGUUCGAGUCCCGUACGGACCG — higher, 0.923
- GUUCCGUUGGCGUAAUGGUAACGUGUCUCCGUCCUAAGGAGAAAACUGCGGGUUCGAGUCCCGUACGGAACG — lower, 0.508
- GUUCCGUUGGCGUAAUGGGAACGCGUGUCCCUCAUAAGGAGUAGACUGCGGGUUCGAGUCCCGUACGGAACG — lower, ≤ 0.5
- GUUCCGUUGGCGUAAUGGUAACGCGUCUCCCUCCUAAGCAGAAGACUGCGGGUUCGCGUCCCGUACGGAUCG — lower, ≤ 0.5
- GUUCCGUUGGCGUAAUGGCAACGCGUCUCCCUCCUAAGGAGAAGACUGCAGGUUCGAGUCCCGUCCGGAACG — lower, 0.566
- GUUCCGUUGGCGUAAUGGUAACGCGUCUCCCUCCUGAGAAGAAGACAGCGGGUUCGAGUCCCGUACGCAACG — lower, ≤ 0.5
- GUUCAGUUGGCGUAAUGAUAACGCAUCUCCUUCCUAAGGAGAAGACUGCGGGUUCGAGUCUCGUACGGAACG — lower, 0.562
- GUCCCGUUGGCGUAAUGGUAACGCGUCUCCCUCCUAAGGAGAAGACUGCGGGUUAGAGUCCCGUUCGGAACG — lower, ≤ 0.5
